This is one part of a sample in which hits are shown more often than they occur.
A1 apoptosis 2: A1 inhibitors via caspase activation, primary screen, cell-based, luminescence, HTS, two replicates; AID 2465, 2010; MEF A1-2A-BIM cells, caspase-Glo luminescence, 3 h; percent of clofoctol response, DMSO zero; caspase activation, % (no concentration beside the values); 24,000 tested, under 10 active; in the data active = caspase activation above about 5.9%
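Material: mouse embryonic fibroblasts co-expressing A1 and BIM (A1-2A-BIM), primed for A1 dependence / Quantity: 2500 cells/well / Buffer or medium: RPMI-1640 growth medium with 10% FBS / Doses: 50 nL compound per well, pinned / Schedule: 3 h compound exposure at 37 °C / Signal: Caspase-Glo luminescence (DEVD substrate) / Measure: Caspase-3/7 activation, seen as rise in luminescence signal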
INS-1E rescue: protection of INS-1E cells from cytokine death, primary screen, ATP luminescence, single point. INS-1E cytokine-induced death, 48 h; normalised: neutral wells 0, positive control 100. protection from cytokine-induced ATP loss, % at 10 µM. 0.1% of 20,000 active. AID 488910, 2010;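 active = mean replicate protection from cytokine-induced ATP loss at least 50% and at least 75% of replicates each reaching 50%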
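Test system: INS-1E rat cells | Quantity: 8000 cells per well | Medium: Phenol-red-free RPMI with 5% fetal bovine serum | Reagent: Cytokine cocktail of IFN-γ, TNF-α and IL-1β | Doses: One compound concentration, pin transfer | Timing: 48 h co-treatment, 10 min post-lysis read | Technique: Luminescent ATP assay (CellTiter-Glo)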
T cruzi intra: inhibitors of intracellular Trypanosoma cruzi, primary screen, cell-based, plate reader, single point, set 2. intracellular Trypanosoma cruzi in host cells. activity score (inhibition), % at 5.01 µM. 4.9% of 22,000 active. AID 651903, 2012; in the data active = activity score above about 55%;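 also: parasites and compound incubated about four days before reading; 0% = median of neutral control wells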
* = called active by the depositor.

What do the screens show for `CC(C)NC(=O)Nc1cccc2c1O[C@@H](CN(C)Cc1ccc(C(=O)Nc3ccccc3N)cc1)[C@@H](C)CN([C@@H](C)CO)C2=O`?
A1 apoptosis 2: 1; INS-1E rescue: -15; T cruzi intra: 27

What do the screens show for `COc1ccc(NC(=O)Nc2cccc3c2O[C@H](CN(C)Cc2ccncc2)[C@H](C)CN([C@@H](C)CO)C3=O)cc1`?
A1 apoptosis 2: 0; INS-1E rescue: 1; T cruzi intra: -18

Results for COc1ccc(NC(=O)Nc2ccc3c(c2)CC(=O)N([C@@H](C)CO)C[C@H](C)[C@@H](CN(C)Cc2ccc(Oc4ccccc4)cc2)O3)cc1 ?
A1 apoptosis 2: 0; INS-1E rescue: -40; T cruzi intra: 62*

How did O=C(NO)c1cccc(C(=O)N/N=C/c2ccccc2Br)c1 do in these assays?
A1 apoptosis 2: -4; INS-1E rescue: -8; T cruzi intra: -5

What do the screens show for `C[C@H](CO)N1C[C@H](C)[C@@H](CN(C)Cc2ccc(Oc3ccccc3)cc2)Oc2ccc(N(C)C)cc2C1=O`?
A1 apoptosis 2: -2; INS-1E rescue: -10; T cruzi intra: 71*

What do the screens show for `O=C1O[C@@H](c2ccccc2)[C@@H](c2ccccc2)N2[C@@H](c3ccc(OCCO)cc3)[C@]3(C(=O)Nc4ccccc43)[C@@H](C(=O)N3CCCCCCC3)[C@H]12`?
A1 apoptosis 2: 0

How did COc1ccc(CN(C)C[C@H]2Oc3ccc(NC(=O)Nc4ccc(C(F)(F)F)cc4)cc3CC(=O)N([C@@H](C)CO)C[C@H]2C)cc1 do in these assays?
A1 apoptosis 2: 1; INS-1E rescue: -26; T cruzi intra: 68*

How did C[C@@H]1CN([C@H](C)CO)C(=O)c2cccc(NC(=O)c3nc4ccccc4s3)c2O[C@@H]1CN(C)Cc1ccccc1 do in these assays?
A1 apoptosis 2: -1; INS-1E rescue: -56; T cruzi intra: 23

How did CN1C(=O)[C@@H]2[C@@H](CC(COc3ccccc3)=C3[C@@H](CCc4ccccc4)OB(O)C[C@@H]32)C1=O do in these assays?
A1 apoptosis 2: 0

What do the screens show for `C[C@H](CO)N1C[C@H](C)[C@H](CN(C)Cc2ccc(C(F)(F)F)cc2)Oc2ccc(NC(=O)Nc3ccc(F)cc3)cc2C1=O`?
A1 apoptosis 2: -2; T cruzi intra: 58*

Results for Cc1ccc(S(=O)(=O)N(C)C[C@H]2Oc3ccc(NS(=O)(=O)c4ccccc4)cc3CC(=O)N([C@H](C)CO)C[C@H]2C)cc1 ?
A1 apoptosis 2: -1; INS-1E rescue: 1; T cruzi intra: 67*

How did C[C@H](CO)N1C[C@H](C)[C@H](CN(C)C)Oc2ncc(C#CCN(C)C)cc2C1=O do in these assays?
T cruzi intra: -15

What do the screens show for `C[C@H]1CN([C@@H](C)CO)C(=O)Cc2cc(NC(=O)Nc3ccccc3)ccc2O[C@@H]1CN(C)Cc1ccc(C(=O)Nc2ccccc2N)cc1`?
A1 apoptosis 2: -1

How did C[C@H]1CN([C@@H](C)CO)C(=O)c2cccc(NC(=O)c3ccncc3)c2O[C@H]1CN(C)CC1CCCCC1 do in these assays?
A1 apoptosis 2: 0; INS-1E rescue: 4; T cruzi intra: 57*

Results for COC(=O)CCCCCCC(=O)N/N=C/c1cc(C)ccc1O ?
A1 apoptosis 2: 1; INS-1E rescue: 4; T cruzi intra: -9

How did C[C@@H]1CN([C@H](C)CO)C(=O)c2cccc(NC(=O)c3nc4ccccc4s3)c2O[C@@H]1CN(C)Cc1ccc(-c2ccccc2)cc1 do in these assays?
A1 apoptosis 2: -1; INS-1E rescue: -33; T cruzi intra: 34

How did Cc1nnc(Sc2ccc(/C=N/NC(=O)c3ccccc3O)o2)n1C do in these assays?
A1 apoptosis 2: -1; INS-1E rescue: -20; T cruzi intra: -8

How did COc1ccccc1CN1C(=O)c2ccccc2[C@](Cc2ccccc2I)(C(=O)NCC(C)C)[C@@H]1c1ccc(CO)cc1 do in these assays?
A1 apoptosis 2: -1

How did C[C@@H]1CN([C@H](C)CO)C(=O)Cc2cc(N(C)C)ccc2O[C@H]1CN(C)Cc1ccc2c(c1)OCO2 do in these assays?
A1 apoptosis 2: 2; INS-1E rescue: -8; T cruzi intra: 69*

Results for C[C@@H]1CN([C@H](C)CO)C(=O)Cc2cc(NS(=O)(=O)c3ccc(Cl)cc3)ccc2O[C@@H]1CN(C)S(=O)(=O)c1ccc(F)cc1 ?
INS-1E rescue: 3; T cruzi intra: 67*

What do the screens show for `COc1ccc(CN(C)C[C@@H]2Oc3c(NC(=O)CCCCCC(=O)Nc4ccccc4N)cccc3C(=O)N([C@H](C)CO)C[C@H]2C)cc1`?
A1 apoptosis 2: 1

What do the screens show for `C[C@H](CO)N1C[C@H](C)[C@H](CN(C)Cc2ccc(Oc3ccccc3)cc2)Oc2ccc(NC(=O)Cc3cn(C)c4ccccc34)cc2CC1=O`?
INS-1E rescue: -23; T cruzi intra: 19
